Data as given in ChEMBL document CHEMBL5385869, “Novel 4-aminoquinolines: Synthesis, inhibition of the Mycobacterium tuberculosis enoyl-acyl carrier protein reductase, antitubercular activity, SAR, and preclinical evaluation” (Eur J Med Chem, 2023).
In brackets after ≈: the same amount, converted by molar mass. Activity calls are given as the source filed them. No cut-off for these calls is given here.

Tests used:
[1] = test system: Mycobacterium tuberculosis; experiment: Antibacterial activity against pan-sensitive Mycobacterium tuberculosis H37Rv ATCC 27294 measured after 7 days by resazurin dye based assay; format: functional; settings: H37Rv ATCC 27294, 168 h, time 7 day
Summary of the method: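 Resazurin reduction microplate assay (REMA) in Middlebrook 7H9 broth with 10% ADC and 5% DMSO. Compounds come from 2 mg/mL DMSO stocks and are 2-fold serially diluted, top concentration 0.08–40 μg/mL depending on solubility. MIC is the lowest concentration preventing the blue-to-pink colour change. Three independent experiments; the reported value is the modal or the highest value.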

[2] = test system: Mycobacterium tuberculosis; experiment: Potency index, ratio of isoniazid MIC to test compound MIC for antibacterial activity against pan-sensitive Mycobacterium tuberculosis H37Rv ATCC 27294 measured after 7 days by resazurin dye based assay; format: functional; settings: time 7 day
[3] = target: T1, Enoyl-[acyl-carrier-protein] reductase [NADH] (Mycobacterium tuberculosis) (UniProt P9WGR1); experiment: Time dependent inhibition of Mycobacterium tuberculosis InhA
T1 sequence (whole entry): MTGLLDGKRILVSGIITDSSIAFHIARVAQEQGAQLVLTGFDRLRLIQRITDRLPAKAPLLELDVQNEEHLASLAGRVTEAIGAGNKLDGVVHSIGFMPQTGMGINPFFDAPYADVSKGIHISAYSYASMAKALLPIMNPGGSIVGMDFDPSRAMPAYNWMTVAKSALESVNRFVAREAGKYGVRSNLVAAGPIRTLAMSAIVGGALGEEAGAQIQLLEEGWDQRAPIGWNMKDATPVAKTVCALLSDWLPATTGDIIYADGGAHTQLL

[4] = target: T2, Enoyl-[acyl-carrier-protein] reductase [NADH] (Mycobacterium tuberculosis, UniProt P9WGR1); experiment: Noncompetitive inhibition of Mycobacterium tuberculosis InhA using DD-CoA as substrate assessed as inhibition constant for enzyme-substrate-inhibitor ternary complex in presence of varying concentrations of NADH by double reciprocal plot analysis
T2 sequence (P9WGR1 whole entry): T1 sequence (whole entry)

[5] = target: T2, Enoyl-[acyl-carrier-protein] reductase [NADH]; experiment: Noncompetitive inhibition of Mycobacterium tuberculosis InhA using DD-CoA as substrate assessed as inhibition constant for enzyme-inhibitor binary complex in presence of varying concentrations of NADH by double reciprocal plot analysis
[6] = Cytotoxicity against African green monkey Vero cells assessed as reduction in cell viability incubated for 72 hrs by neutral red uptake assay; format: toxicity, cell-based; settings: chlorocebus sabaeus
Summary of the method: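 Cells grown in DMEM with 10% FBS. HepG2 seeded at 4 × 10³ and Vero at 2 × 10³ cells/well, 24 h before dosing. Compounds at 1, 5 and 20 μM in 1% DMSO for 72 h at 37 °C, 5% CO2. MTT readout: 5 mg/mL reagent for 4 h, absorbance at 595 nm. Neutral red readout: 25 μg/mL dye for 3 h, then acid-ethanol desorb. Viability is expressed relative to 1% DMSO controls.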

[7] = Selectivity index, ratio of CC50 for human HepG2 cells by MTT assay to MIC for pan-sensitive Mycobacterium tuberculosis H37Rv ATCC 27294; format: toxicity; settings: read-out: Selectivity Index
[8] = Selectivity index, ratio of CC50 for African green monkey Vero cells by neutral red uptake assay to MIC for pan-sensitive Mycobacterium tuberculosis H37Rv ATCC 27294; format: toxicity, cell-based; settings: read-out: Selectivity Index
[9] = test system: Escherichia coli; experiment: Antibacterial activity against Escherichia coli ATCC 25922 assessed as inhibition of bacterial growth at 20 uM by broth microdilution method; format: functional, organism-based
Summary of the method: (§1)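 Broth microdilution in triplicate against a small bacterial panel, with compounds tested at 20 μM for growth inhibition.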

[10] = test system: Klebsiella pneumoniae; experiment: Antibacterial activity against multidrug-resistant Klebsiella pneumoniae clinical isolates assessed as inhibition of bacterial growth at 20 uM by broth microdilution method; format: functional, organism-based; summary of the method: as §1
[11] = Chemical stability in 0.1 M HCl solution at pH 1.2 assessed as parent compound remaining at 1 to 10 uM measured after 24 hrs by HPLC-EM/MS analysis; format: physicochemical; settings: dose 1-10 µM, read-out: Stability
Summary of the method: (§2)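 Compounds at 1–10 μM incubated 24 h at 37 °C in three media: pH 1.2 (0.1 M HCl), pH 7.4 (PBS) and pH 9.1 (0.1 M NH4HCO3). Remaining parent compound quantified afterward.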

[12] = Chemical stability in PBS at pH 7.4 assessed as parent compound remaining at 1 to 10 uM measured after 24 hrs by HPLC-EM/MS analysis; format: physicochemical; settings: dose 1-10 µM, read-out: Stability; summary of the method: as §2
[13] = Chemical stability in 0.1 M NH4HCO3 solution at pH 9.1 assessed as parent compound remaining at 1 to 10 uM measured after 24 hrs by HPLC-EM/MS analysis; format: physicochemical; settings: dose 1-10 µM, read-out: Stability; summary of the method: as §2
[14] = Solubility of compound in 0.1 M HCl solution at pH 1.2 at 1 mg incubated for 4 hrs under shaking conditions by liquid chromotography; format: physicochemical
Summary of the method: (§3)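 1 mg of compound was added to 1 mL of PBS pH 7.4 or 0.1 M HCl, in triplicate. Suspensions were vortexed 1 min, shaken 4 h at 25 °C, then centrifuged 13000 rpm for 15 min at 25 °C. Supernatant was quantified by reverse-phase UHPLC (UV 260–280 nm) against a single-point calibration of compound in DMSO.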

[15] = Solubility of compound in PBS at pH 7.4 at 1 mg incubated for 4 hrs under shaking conditions by liquid chromotography; format: physicochemical; summary of the method: as §3
[16] = Metabolic stability in rat liver microsomes assessed as half life at 2 uM measured upto 30 mins by HPLC/MS/MS analysis; format: ADME, Microsome
Summary of the method: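 Compounds at 2 μM incubated at 37 °C with 1 mg/mL rat liver microsomes containing NADPH. Parent compound consumption followed over time.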

[17] = Chemical stability in 0.1 M NH4HCO3 solution at pH 9.1 assessed as reduction in parent compound at 1 to 10 uM measured after 24 hrs by HPLC-EM/MS analysis; format: physicochemical; settings: dose 1-10 µM, read-out: Drug degradation; summary of the method: as §2
[18] = test system: Mycobacterium tuberculosis; experiment: Antibacterial activity against Mycobacterium tuberculosis H37Rv ATCC 27294 infected in mouse RAW264.7 cells assessed as reduction in colony forming units at 5 uM measured after 5 days (reference value: 4.19 +/- 0.41); format: functional; settings: time 5 day
[19] = Genotoxicity in human HepG2 cells assessed as induction of DNA damage at 1 to 5 uM incubated for 24 hrs by alkaline comet assay; format: toxicity, cell-based; settings: hepg2, 24 h, dose 1-5 µM
Summary of the method: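 Alkaline comet assay in HepG2 cells seeded at 8 × 10⁴ cells/well. Exposure to 1 or 5 μM for 24 h. Lysis 48 h, alkali unwinding (300 mM NaOH, pH >13) 20 min at 4 °C, electrophoresis 20 min at 25 V, silver staining.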

[20] = target: T2, Enoyl-[acyl-carrier-protein] reductase [NADH]; experiment: Binding affinity to Mycobacterium tuberculosis InhA assessed as dissociation constant at 250 uM at 25 degreeC in presence of NADH by fluorescence spectroscopy
Summary of the method: (§4)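 Titration of pre-formed MtInhA:NADH complex (2 mL of 3 μM enzyme with 20 μM NADH), adding microliter aliquots of 250 μM ligand stock with dilution kept ≤1%. Intrinsic fluorescence read at 295 nm excitation, 310–500 nm emission. Temperatures 15, 20, 25 and 30 °C. KD is fitted to a hyperbolic isotherm. ΔH°, ΔS° and ΔG° come from van't Hoff analysis of KD across temperatures.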

[21] = target: T1, Enoyl-[acyl-carrier-protein] reductase [NADH] (Mycobacterium tuberculosis); experiment: Binding affinity to Mycobacterium tuberculosis InhA assessed as gibbs free energy change at 250 uM in presence of NADH by fluorescence spectroscopy; summary of the method: as §4

For `Cc1cc(Nc2ccc(N3CCCCC3)cc2)c2cc(Cl)ccc2n1`, the MIC [1] was 0.9 µM (≈ 0.317 µg/mL), the Ratio [2] was about 2.6 and the TDI [3] was “inactive”. It also gave a Ki [4] of 460 nM, a Ki [5] of 430 nM and a CC50 at 72 h [6] of 11700 nM. For the same compound, the selectivity ratio [7] was over 22.2, the selectivity ratio [8] was 13 and the Activity [9] was “inactive”. For the same compound, the Activity [10] was “inactive”, the remaining at 24 h, up to 10 µM [11] was 98.6% and the remaining at 24 h, up to 10 µM [12] was 100%. For the same compound, the remaining at 24 h, up to 10 µM [13] was 24.7%, the solubility thermodynamic at 4 h [14] was over 2800 µM and the solubility thermodynamic at 4 h [15] was 18.6 µM (≈ 6.54 µg/mL). The half-life at 2 µM [16] was 5.9 min, the degraded at 24 h, up to 10 µM [17] was over 75% and the Activity [18] was 2.39 log10CFU. For the same compound, the Activity [19] was “Non-Toxic”, the Kd [20] was 900 nM and the deltaG [21] was -8.3 kcal/mol.

With `Cc1cc(Nc2ccc(N3CCCCC3)cc2)c2cc(Br)ccc2n1` the MIC [1] was 0.4 µM (≈ 0.159 µg/mL), the Ratio [2] was about 5.8 and the TDI [3] was “inactive”. The Ki [4] was 150 nM, the Ki [5] was 140 nM and the CC50 at 72 h [6] was 12200 nM. For the same compound, the selectivity ratio [7] was over 50, the selectivity ratio [8] was 30.5 and the Activity [9] was “inactive”. For the same compound, the Activity [10] was “inactive”, the remaining at 24 h, up to 10 µM [11] was 94.6% and the remaining at 24 h, up to 10 µM [12] was 100%. It also gave a remaining at 24 h, up to 10 µM [13] of 47%, a solubility thermodynamic at 4 h [14] of over 2500 µM and a solubility thermodynamic at 4 h [15] of 3.9 µM (≈ 1.55 µg/mL). The half-life at 2 µM [16] was 22 min, the degraded at 24 h, up to 10 µM [17] was about 50% and the Activity [18] was 2.74 log10CFU. The Activity [19] was “Non-Toxic”, the Kd [20] was 810 nM and the deltaG [21] was -8.3 kcal/mol.
